Test [1] addresses Histone-lysine N-methyltransferase SUV39H2 (Homo sapiens, UniProt Q9H5I1). The test is described as follows: Inhibition of SUV39H2 assessed as hydrolysis of S-adenosyl-L-homocysteine after 2 mins by SAHH-coupled fluorescence assay. A digest of the protocol: (§1)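 Same coupled ThioGlo readout (25 mM potassium phosphate pH 7.5, 25 μM SAM, 5 μM SAHH, adenosine deaminase), 4 nM–16 μM inhibitor with 2 min preincubation, 20 min fluorescence at 360/528 nm. Enzyme and substrate by target: SETD7 200 nM with 100 μM H3(1–25); SETD8 250 nM with 500 μM H4(1–24); SUV39H2 100 nM with 200 μM H3K9Me1(1–15).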

Test [2] addresses T1, Histone-lysine N-methyltransferase EHMT1 (Homo sapiens, UniProt Q9H9B1).
T1 sequence (Q9H9B1 whole entry): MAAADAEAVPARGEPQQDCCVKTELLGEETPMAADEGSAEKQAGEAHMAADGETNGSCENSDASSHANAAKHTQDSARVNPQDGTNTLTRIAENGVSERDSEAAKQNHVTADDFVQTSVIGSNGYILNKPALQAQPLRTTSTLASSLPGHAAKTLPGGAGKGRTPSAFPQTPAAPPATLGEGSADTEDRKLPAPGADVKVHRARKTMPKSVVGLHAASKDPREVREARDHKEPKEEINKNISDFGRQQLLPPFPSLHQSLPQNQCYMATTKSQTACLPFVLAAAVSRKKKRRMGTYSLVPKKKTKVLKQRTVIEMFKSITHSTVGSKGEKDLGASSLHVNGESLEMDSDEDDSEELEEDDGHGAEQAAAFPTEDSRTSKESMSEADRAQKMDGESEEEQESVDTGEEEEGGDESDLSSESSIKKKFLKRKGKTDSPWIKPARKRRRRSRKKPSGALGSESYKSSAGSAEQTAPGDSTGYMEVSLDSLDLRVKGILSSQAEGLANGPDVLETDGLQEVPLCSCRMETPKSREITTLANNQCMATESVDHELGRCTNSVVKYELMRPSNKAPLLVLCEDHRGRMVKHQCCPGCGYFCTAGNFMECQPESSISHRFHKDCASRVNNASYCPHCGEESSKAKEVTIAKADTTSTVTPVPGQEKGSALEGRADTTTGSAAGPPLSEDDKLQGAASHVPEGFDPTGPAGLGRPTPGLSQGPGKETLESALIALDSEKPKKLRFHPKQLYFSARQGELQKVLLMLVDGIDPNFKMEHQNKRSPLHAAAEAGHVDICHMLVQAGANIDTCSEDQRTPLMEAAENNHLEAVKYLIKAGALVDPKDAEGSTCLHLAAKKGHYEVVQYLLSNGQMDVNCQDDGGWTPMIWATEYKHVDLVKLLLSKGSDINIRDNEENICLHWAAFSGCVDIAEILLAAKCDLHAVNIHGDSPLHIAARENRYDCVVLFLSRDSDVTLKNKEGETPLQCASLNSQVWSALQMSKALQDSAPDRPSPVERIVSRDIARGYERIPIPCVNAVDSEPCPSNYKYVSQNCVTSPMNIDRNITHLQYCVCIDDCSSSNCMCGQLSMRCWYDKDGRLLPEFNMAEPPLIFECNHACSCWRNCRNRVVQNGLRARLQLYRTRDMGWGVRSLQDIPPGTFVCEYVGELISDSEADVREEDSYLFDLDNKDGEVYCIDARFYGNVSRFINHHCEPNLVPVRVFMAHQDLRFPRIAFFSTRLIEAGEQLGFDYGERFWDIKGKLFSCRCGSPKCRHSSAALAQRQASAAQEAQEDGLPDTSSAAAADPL
The test is described as follows: Inhibition of GLP assessed as hydrolysis of S-adenosyl-L-homocysteine after 2 mins by SAHH-coupled fluorescence assay. A digest of the protocol:
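GLP at 100 nM was tested by SAHH/adenosine deaminase/ThioGlo coupling in pH 7.5 potassium phosphate buffer with EDTA, MgCl2, Triton X-100 and 25 μM SAM. Inhibitor (4 nM–16 μM) was preincubated 2 min before adding 20 μM H3(1–25). Fluorescence rise (360/528 nm) was tracked 20 min and background-subtracted. IC50 from two independent experiments.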

Test [3] deals with T2, Histone-lysine N-methyltransferase SETD7 (Homo sapiens, UniProt Q8WTS6).
T2 sequence (Q8WTS6 whole entry): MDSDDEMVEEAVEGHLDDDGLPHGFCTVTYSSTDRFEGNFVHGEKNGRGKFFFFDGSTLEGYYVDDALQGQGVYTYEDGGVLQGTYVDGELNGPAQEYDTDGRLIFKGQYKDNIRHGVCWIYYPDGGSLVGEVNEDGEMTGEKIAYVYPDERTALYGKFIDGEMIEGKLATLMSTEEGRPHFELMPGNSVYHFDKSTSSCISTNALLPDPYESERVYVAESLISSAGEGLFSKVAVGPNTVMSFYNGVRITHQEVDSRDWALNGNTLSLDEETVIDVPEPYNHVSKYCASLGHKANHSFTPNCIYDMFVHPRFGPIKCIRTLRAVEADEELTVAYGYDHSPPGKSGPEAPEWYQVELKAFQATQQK
The test can be described thus: Inhibition of SETD7 assessed as hydrolysis of S-adenosyl-L-homocysteine after 2 mins by SAHH-coupled fluorescence assay. The method in brief:
as §1

In test [4] the target is Protein arginine N-methyltransferase 3 (Homo sapiens, UniProt O60678). The test is described as follows: Inhibition of PRMT3 assessed as hydrolysis of S-adenosyl-L-homocysteine after 2 mins by SAHH-coupled fluorescence assay. The method in brief:
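Enzyme-coupled fluorescence readout. Methyltransfer product SAH is converted to homocysteine by SAHH in the presence of adenosine deaminase, and homocysteine is detected with the thiol-sensitive dye ThioGlo. Buffer is 25 mM potassium phosphate pH 7.5 with 1 mM EDTA, 2 mM MgCl2 and 0.01% Triton X-100, plus 5 μM SAHH, 0.3 U/mL deaminase, 25 μM SAM and 15 μM ThioGlo. PRMT3 is at 500 nM. Inhibitor (4 nM–16 μM) is preincubated 2 min, then 10 μM H4(1–24) peptide starts the reaction. Fluorescence is followed for 20 min at ex 360/em 528 nm and background-corrected. IC50 is fitted from two independent experiments.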

Test [5] deals with MDA-MB-231. The test is described as follows: Cytotoxicity against human MDA-MB-231 cells assessed as cell viability after 48 hrs by MTT assay. The settings on record: MDA-MB-231, 48 h. The test is classed as functional, cell-based. A general note: Formazan colour is commonly taken as a measure of viable cells.
Test [6] deals with T3, N-lysine methyltransferase KMT5A (Homo sapiens, UniProt Q9NQR1).
T3 sequence (Q9NQR1 whole entry): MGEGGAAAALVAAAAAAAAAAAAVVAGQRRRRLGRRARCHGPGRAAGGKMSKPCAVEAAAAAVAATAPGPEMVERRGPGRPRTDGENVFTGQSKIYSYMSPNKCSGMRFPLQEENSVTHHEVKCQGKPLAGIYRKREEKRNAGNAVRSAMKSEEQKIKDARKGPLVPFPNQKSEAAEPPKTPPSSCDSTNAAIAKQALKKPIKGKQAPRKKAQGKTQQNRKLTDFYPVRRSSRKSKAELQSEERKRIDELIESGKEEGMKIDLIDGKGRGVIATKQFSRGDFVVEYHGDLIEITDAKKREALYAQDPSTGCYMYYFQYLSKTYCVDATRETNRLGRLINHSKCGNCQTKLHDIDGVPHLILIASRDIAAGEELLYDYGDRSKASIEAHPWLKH
The test can be described thus: Inhibition of SETD8 assessed as hydrolysis of S-adenosyl-L-homocysteine after 2 mins by SAHH-coupled fluorescence assay. The method in brief:
as §1

Protein arginine N-methyltransferase 3, sequence (O60678 whole entry): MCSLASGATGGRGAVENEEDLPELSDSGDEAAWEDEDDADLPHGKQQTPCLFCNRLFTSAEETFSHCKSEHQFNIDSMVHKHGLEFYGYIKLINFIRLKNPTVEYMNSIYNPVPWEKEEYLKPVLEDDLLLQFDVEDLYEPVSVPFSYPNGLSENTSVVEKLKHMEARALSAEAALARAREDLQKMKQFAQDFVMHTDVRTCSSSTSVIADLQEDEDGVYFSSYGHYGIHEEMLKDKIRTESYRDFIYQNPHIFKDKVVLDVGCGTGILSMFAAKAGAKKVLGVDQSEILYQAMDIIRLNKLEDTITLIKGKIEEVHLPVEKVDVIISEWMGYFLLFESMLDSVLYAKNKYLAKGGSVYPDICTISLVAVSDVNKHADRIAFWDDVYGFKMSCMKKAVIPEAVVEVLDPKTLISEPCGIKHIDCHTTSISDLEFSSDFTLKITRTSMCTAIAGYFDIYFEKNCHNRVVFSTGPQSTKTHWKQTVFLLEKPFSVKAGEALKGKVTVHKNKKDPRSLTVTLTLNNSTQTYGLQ
Histone-lysine N-methyltransferase SUV39H2, sequence (Q9H5I1 whole entry): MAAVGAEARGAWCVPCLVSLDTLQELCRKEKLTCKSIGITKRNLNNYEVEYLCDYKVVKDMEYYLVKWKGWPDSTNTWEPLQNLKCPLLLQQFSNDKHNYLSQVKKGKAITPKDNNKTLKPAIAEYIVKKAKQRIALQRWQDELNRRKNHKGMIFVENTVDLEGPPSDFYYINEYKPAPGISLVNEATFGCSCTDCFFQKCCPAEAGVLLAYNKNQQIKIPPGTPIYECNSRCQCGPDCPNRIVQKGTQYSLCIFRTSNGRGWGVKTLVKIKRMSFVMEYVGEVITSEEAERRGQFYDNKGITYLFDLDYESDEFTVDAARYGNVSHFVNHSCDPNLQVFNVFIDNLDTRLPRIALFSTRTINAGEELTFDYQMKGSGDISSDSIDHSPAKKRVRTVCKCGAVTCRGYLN

Regarding `COc1cc2c(NC3CCN(C4CCCCC4)CC3)nc(N3CCCN(C(C)C)CC3)nc2cc1OCCCN1CCCCC1`, the IC50 – broadly, the concentration at which inhibition is half-maximal – in test [1] was more than 10 µM; in test [2] it was less than 0.015 µM; in test [3], more than 10 µM; in test [4] it was more than 10 µM; in test [6], more than 10 µM. Moreover, the EC50 (in general, the midpoint of the concentration-response curve) in test [5] amounted to 3.3 µM.
